Here are results for six molecules from ChEMBL document CHEMBL1122206, “Use of adenine nucleotide derivatives to assess the potential of exo-active-site-directed reagents as species- or isozyme-specific enzyme inactivators. 5. Interactions of adenosine 5'-triphosphate derivatives with rat pyruvate kinases, Escherichia coli thymidine kinase, and yeast and rat …” (1982).

A value given as a limit tells only on which side of the number the result lay.

The target in assay [1] is T1, Hexokinase-1 (Rattus norvegicus) (UniProt P05708).
T1 sequence (whole entry): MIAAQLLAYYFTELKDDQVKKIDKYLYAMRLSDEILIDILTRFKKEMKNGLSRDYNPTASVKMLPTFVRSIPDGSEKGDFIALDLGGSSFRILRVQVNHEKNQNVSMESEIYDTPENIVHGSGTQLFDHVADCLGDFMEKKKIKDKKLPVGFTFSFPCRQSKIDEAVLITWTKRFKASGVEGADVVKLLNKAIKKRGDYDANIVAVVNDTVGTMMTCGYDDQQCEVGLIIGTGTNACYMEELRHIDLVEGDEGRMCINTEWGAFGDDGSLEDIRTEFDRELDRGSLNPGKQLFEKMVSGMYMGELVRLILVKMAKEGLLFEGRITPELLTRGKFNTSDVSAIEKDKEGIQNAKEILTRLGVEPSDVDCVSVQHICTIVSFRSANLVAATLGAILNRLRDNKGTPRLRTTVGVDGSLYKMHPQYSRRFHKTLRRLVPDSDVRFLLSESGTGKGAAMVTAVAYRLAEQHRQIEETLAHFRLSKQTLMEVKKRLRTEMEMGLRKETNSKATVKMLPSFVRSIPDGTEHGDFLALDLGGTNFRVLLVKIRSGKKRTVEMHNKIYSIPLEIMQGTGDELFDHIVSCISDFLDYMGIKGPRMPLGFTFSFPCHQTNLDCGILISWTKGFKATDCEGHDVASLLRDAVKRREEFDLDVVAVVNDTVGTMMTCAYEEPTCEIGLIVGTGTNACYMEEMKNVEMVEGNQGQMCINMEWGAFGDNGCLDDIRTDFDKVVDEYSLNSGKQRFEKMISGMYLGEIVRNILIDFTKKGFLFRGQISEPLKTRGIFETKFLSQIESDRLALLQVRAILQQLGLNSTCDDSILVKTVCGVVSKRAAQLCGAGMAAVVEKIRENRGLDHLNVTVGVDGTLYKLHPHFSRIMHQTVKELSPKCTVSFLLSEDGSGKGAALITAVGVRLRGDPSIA
The experiment in a line: Substrate activity for rat hexokinase I as 1:1 Mg complex at 5.0 mM. In short, it runs like this:
(§1)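 Hexokinase activity read at 22 °C as A340 change, coupled to glucose-6-phosphate dehydrogenase, in 0.05 M Tris-HCl pH 7.6 with 6.6 mM MgCl2, 10 mM α-D-glucose and 0.93 mM NADP. Donor was 5.0 mM MgATP derivative (1:1 Mg complex) in place of ATP. Yeast HK was isoelectric-focused. Rat HK I and III came from electrofocused liver extract, HK II from dialysed muscle extract.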

In assay [2] the target is T1, Hexokinase-1 (Rattus norvegicus). Kind of assay: Time dependent inhibition of Hexokinase type I activity after 6 h, at 22 degrees celsius, at 5 mM compound.
The nature of assay [3]: Tested for the velocity of 2.8 mM compound relative to that of 2.8 mM MgATP in the assay. In short, it runs like this:
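E. coli TK substrate test. 0.5 h after adding inhibitor, the mixture was diluted to 2.8 mM derivative in thymidine assay medium without ATP and with 1.42 mM MnCl2. Incubated 15 min at 37 °C, in the linear range. [14C]TMP formed was compared with that from 2.8 mM ATP under the same conditions.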

The target of assay [4] is T2, Hexokinase-3 (Rattus norvegicus) (UniProt P27926).
T2 sequence (whole entry): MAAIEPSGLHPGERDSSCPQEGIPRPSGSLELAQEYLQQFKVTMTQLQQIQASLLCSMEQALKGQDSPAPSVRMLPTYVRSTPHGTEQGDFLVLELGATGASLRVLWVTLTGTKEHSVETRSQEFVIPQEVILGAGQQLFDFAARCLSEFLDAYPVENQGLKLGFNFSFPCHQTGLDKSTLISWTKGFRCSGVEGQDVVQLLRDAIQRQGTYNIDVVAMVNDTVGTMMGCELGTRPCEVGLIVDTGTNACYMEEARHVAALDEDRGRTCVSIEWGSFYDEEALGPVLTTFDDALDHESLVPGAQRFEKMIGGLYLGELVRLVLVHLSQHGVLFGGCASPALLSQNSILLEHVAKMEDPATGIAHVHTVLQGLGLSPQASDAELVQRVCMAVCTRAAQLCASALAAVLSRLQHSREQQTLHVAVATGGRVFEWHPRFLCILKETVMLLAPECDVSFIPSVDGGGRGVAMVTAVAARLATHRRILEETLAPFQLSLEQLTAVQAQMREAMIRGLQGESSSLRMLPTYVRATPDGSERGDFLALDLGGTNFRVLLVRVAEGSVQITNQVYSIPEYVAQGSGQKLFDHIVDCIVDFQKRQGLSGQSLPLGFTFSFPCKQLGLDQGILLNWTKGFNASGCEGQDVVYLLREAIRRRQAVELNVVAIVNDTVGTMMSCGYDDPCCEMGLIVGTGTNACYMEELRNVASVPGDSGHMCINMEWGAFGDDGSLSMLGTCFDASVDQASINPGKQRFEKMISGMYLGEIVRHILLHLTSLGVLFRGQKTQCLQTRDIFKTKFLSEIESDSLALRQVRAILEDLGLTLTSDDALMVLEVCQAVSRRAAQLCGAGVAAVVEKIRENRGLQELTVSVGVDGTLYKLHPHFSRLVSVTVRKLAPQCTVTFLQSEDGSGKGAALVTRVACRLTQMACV
Kind of assay: Time dependent inhibition of Hexokinase type III activity after 6 h, at 22 degrees celsius, at 5 mM.

For assay [5], the system named is Saccharomyces cerevisiae. The experiment in a line: Substrate activity against yeast hexokinase as 1:1 Mg complexes at 5.0 mM. In short, it runs like this: as §1
Assay [6] has as its system Saccharomyces cerevisiae. The experiment in a line: Time dependent inhibition of hexokinase activity after 6 hr, at 22 degrees celsius, with 5 mM ATP derivative in yeast.
Assay [7] addresses Thymidine kinase (Escherichia coli) (UniProt P23331). The experiment in a line: Compound was tested for the loss of thymidine kinase activity from Escherichia coli after 6 hr at 0 degrees C at 10 mM.
Assay [8] addresses T3, Hexokinase-2 (Rattus norvegicus) (UniProt P27881).
T3 sequence (whole entry): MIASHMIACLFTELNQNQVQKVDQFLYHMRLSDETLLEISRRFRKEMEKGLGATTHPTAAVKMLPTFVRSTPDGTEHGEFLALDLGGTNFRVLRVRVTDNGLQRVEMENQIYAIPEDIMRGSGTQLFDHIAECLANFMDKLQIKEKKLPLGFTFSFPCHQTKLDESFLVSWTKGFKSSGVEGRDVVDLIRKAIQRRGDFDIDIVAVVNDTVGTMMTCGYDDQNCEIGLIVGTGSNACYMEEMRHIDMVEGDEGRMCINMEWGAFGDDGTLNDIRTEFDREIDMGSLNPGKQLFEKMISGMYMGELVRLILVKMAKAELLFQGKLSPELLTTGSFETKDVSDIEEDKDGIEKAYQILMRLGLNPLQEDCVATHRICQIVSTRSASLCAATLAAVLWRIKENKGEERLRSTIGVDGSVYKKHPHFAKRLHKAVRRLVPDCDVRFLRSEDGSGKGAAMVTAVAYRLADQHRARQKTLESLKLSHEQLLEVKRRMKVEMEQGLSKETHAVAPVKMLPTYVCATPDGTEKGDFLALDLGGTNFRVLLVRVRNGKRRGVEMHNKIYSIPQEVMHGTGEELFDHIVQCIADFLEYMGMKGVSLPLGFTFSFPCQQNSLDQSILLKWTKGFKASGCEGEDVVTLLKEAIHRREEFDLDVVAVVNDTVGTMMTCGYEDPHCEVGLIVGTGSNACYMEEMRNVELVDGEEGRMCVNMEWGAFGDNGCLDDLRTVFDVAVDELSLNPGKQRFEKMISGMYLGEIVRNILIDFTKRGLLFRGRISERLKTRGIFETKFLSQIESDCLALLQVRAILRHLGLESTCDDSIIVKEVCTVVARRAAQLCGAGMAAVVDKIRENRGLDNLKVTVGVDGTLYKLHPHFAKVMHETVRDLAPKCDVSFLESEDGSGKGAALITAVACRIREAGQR
The experiment in a line: Substrate activity against Rat hexokinase II as 1:1 Mg complex at 5.0 mM. In short, it runs like this:
as §1

Assay [9] concerns the target T2, Hexokinase-3 (Rattus norvegicus). The experiment in a line: Substrate activity for rat hexokinase III as 1:1 Mg complex at 5.0 mM. In short, it runs like this:
as §1

For assay [10], the target named is Thymidine kinase (Escherichia coli) (UniProt P23331). The experiment in a line: Compound was tested for the initial inhibition of thymidine kinase by 1.4 mM compound in the presence of 5.7 mM ATP.
Thymidine kinase (Escherichia coli), sequence (P23331 whole entry, looked up): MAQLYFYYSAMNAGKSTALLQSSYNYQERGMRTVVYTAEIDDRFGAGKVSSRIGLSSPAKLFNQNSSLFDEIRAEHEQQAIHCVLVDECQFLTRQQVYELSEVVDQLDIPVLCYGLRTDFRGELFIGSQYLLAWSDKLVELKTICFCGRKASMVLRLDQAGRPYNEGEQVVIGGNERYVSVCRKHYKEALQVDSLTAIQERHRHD
For assay [11] the target is unchanged. Kind of assay: Compound was tested for the lose of thymidine kinase activity after 6 hr, at 0 degrees celsius, with 10 mM ATP derivative. values were expressed in percent.
In assay [12] the target is T3, Hexokinase-2 (Rattus norvegicus). Kind of assay: Time dependent inhibition of hexokinase 2 activity after 6 h, at 5 mM compound.
Assay [13] has as its system Saccharomyces cerevisiae. Kind of assay: Compound was tested for time dependent inhibition of hexokinase activity after 6 hr, at 22 degrees celsius, with 5 mM ATP derivative in yeast hexokinase.
Assay [14] deals with Thymidine kinase (Escherichia coli) (UniProt P23331). Kind of assay: Compound was tested for the initial inhibition of thymidine kinase by 1.4 mM compound in the presence of 5.7 mM ATP in Escherichia coli.
A short description of assay [15]: Compound was tested for substrate constants with yeast hexokinase. Maximal velocity Vmax was reported. In short, it runs like this:
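Hexokinase KM and Vmax taken from linear double-reciprocal plots of initial velocity vs. nucleotide level. Assays at 22 °C, coupled to glucose-6-phosphate dehydrogenase (A340), in 0.05 M Tris-HCl pH 7.6 with 6.6 mM MgCl2, 10 mM glucose and 0.93 mM NADP. Yeast HK was isoelectric-focused. Rat HK I and III came from liver, HK II from muscle (male Sprague-Dawley).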

Assay [16] is described as follows: Substrate concentration for half maximal velocity was reported for yeast hexokinase. In short, it runs like this:
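Coupled glucose-6-phosphate dehydrogenase/NADP assay: A340 rate at 22 °C in 0.05 M Tris-HCl pH 7.6 with 6.6 mM MgCl2, 10 mM α-D-glucose and 0.93 mM NADP, nucleotide varied. KM was taken from linear double-reciprocal plots. Rat HK I and III came from electrofocused, dialysed liver extract, HK II from dialysed muscle extract, and yeast HK was isoelectric-focused.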

Assay [17] addresses T2, Hexokinase-3 (Rattus norvegicus). Kind of assay: Time dependent inhibition of Hexokinase type III activity after 6 hr, at 22 degrees celsius, at 5 mM compound.
Assay [18] relates to Saccharomyces cerevisiae. The experiment in a line: Compound was tested for time dependent inhibition of hexokinase activity after 6 h at 22 degrees celsius, with 5 mM compound in yeast hexokinase.

One may read the inhibition as the change of the read-out against control, counted positive when it falls. For the molecule `O=C(CI)NCCCCCC(=O)NCCCNc1ncnc2c1ncn2[C@@H]1O[C@H](COP(=O)(O)OP(=O)(O)OP(=O)(O)O)[C@@H](O)[C@H]1O`, the Relative velocity was 0.79 in assay [1], 1.06 in the assay on Saccharomyces cerevisiae [5], 0.57 in [8] and 1.04 in [9]. In addition, the inhibition in assay [2] came to 0%; in assay [4], 0%; in the assay on Saccharomyces cerevisiae [6], 0%; in assay [7], 74%; in [10] it was 13%. Besides, in assay [3], the Velocity was > 39%.
For `CN(CCCCCCN(C)c1ncnc2c1ncn2[C@@H]1O[C@H](COP(=O)(O)OP(=O)(O)OP(=O)(O)O)[C@@H](O)[C@H]1O)C(=O)CCCCCCNC(=O)CI`, the Relative velocity came out at 1.66 in [1], 0.94 in the assay on Saccharomyces cerevisiae [5], 0.85 in assay [8] and 2.06 in [9]. Also, the inhibition was 0% in assay [2]; 0% in assay [11]; 0% in assay [12]; 0% in the assay on Saccharomyces cerevisiae [13]; 16% in [14]. This molecule also gave a Velocity in assay [3] of 57%.
For the molecule `O=C(CI)NCCCCCC(=O)NCCCCCCNc1ncnc2c1ncn2[C@@H]1O[C@H](COP(=O)(O)OP(=O)(O)OP(=O)(O)O)[C@@H](O)[C@H]1O`, the Relative velocity in [1] was 1.25; in the assay with Saccharomyces cerevisiae [5] it was 1.02; in assay [8], 0.63; in assay [9] it was 1.37. Moreover, the inhibition was determined as 0% in assay [2]; 0% in assay [12]; 0% in assay [4]; 0% in the assay with Saccharomyces cerevisiae [13]; 0% in assay [7]; 8% in assay [10]. The Velocity in assay [3] worked out at 37%.
The term Km denotes the substrate concentration at which the rate is half of its maximum. In the case of `CN(CCCCN(C)c1ncnc2c1ncn2[C@@H]1O[C@H](COP(=O)(O)OP(=O)(O)OP(=O)(O)O)[C@@H](O)[C@H]1O)C(=O)CCCCCNC(=O)OCc1ccccc1`, the Vmax in assay [15] stood at 75%. Also, in assay [16], the Km came to 300 µM.
With `O=C(CI)NCCCCCNc1ncnc2c1ncn2[C@@H]1O[C@H](COP(=O)(O)OP(=O)(O)OP(=O)(O)O)[C@@H](O)[C@H]1O`, the Relative velocity is 0.92 in assay [1], 0.75 in the assay with Saccharomyces cerevisiae [5], 0.6 in [8] and 1.31 in [9]. In assay [3], this molecule showed a Velocity of 13%. The inhibition was 0% in assay [17], 0% with Saccharomyces cerevisiae [6], 0% in assay [7] and 26% in [10].
Regarding `NC(=O)CI.Nc1ncnc2c1ncn2[C@@H]1O[C@H](COP(=O)(O)OP(=O)(O)OP(=O)(O)O)[C@@H](O)[C@H]1O`, the inhibition in [2] was found to be 5%; in [12] it was 7%; in [4], 0%; with Saccharomyces cerevisiae [18], 0%.
